Results: ChEMBL document CHEMBL3244032, “Synthesis and antiviral acticity of some phosphates of the broad-spectrum antiviral nucleoside, 1-beta-D-ribofuranosyl-1,2,4-triazole-3-carboxamide (ribavirin)” (J Med Chem, 1978)
The source made the active and inactive calls. The rule behind the calls is not given here.

Assays:
Human alphaherpesvirus 1 = assay: Antiviral activity against HSV1 infected in human KB cells assessed as inhibition of virus-induced cytopathic effect at 1 to 1000 ug/ml after 72 hrs; format: functional, organism-based
How it was run: (§1)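 KB cell monolayers (24 h old) infected with 320 cell culture 50% infectious doses/mL of virus; compound added 15 min after infection at 1000 to 1 μg/mL. Plates incubated 72 h at 37 °C and scored for inhibition of viral CPE. Activity was expressed as a virus rating that accounts for cytotoxicity and CPE in treated versus untreated cells. VR 0.5 or above was taken as definite activity.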

Human respirovirus 3 = assay: Antiviral activity against Parainfluenza virus type 3 infected in human KB cells assessed as inhibition of virus-induced cytopathic effect at 1 to 1000 ug/ml after 72 hrs; format: functional, organism-based; how it was run: as §1
KB [1] = assay: Antiviral activity against Adenovirus type 3 infected in human KB cells assessed as inhibition of virus-induced cytopathic effect at 1 to 1000 ug/ml after 72 hrs; format: functional, cell-based; details: Human adenovirus 3; how it was run: as §1
KB [2] = assay: Antiviral activity against Rhinovirus type 13 infected in human KB cells assessed as inhibition of virus-induced cytopathic effect at 1 to 1000 ug/ml after 72 hrs; format: functional, cell-based; details: Human rhinovirus A13; how it was run: as §1
Vaccinia virus = assay: Antiviral activity against Vaccinia virus infected in human KB cells assessed as inhibition of virus-induced cytopathic effect at 1 to 1000 ug/ml after 72 hrs; format: functional, organism-based; details: Orthopoxvirus vaccinia
Murine hepatitis virus [3] = assay: Antiviral activity against Murine hepatitis virus Friend-Braunsteiner infected in ip dosed Swiss mouse assessed as most effective dose administered bid for 8 days; format: functional
How it was run: (§2)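 Swiss mice, 16-18 g, inoculated ip with a 95% lethal dose of virus. Dosed ip twice daily for 8 days, beginning 2 h before inoculation, at 18.8, 37.5 or 75 mg/kg/day; controls got saline. Survivors counted on day 21; survival compared by χ² analysis. Mean survival time is from deaths on or before day 21, compared by t test.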

Influenza A virus [4] = assay: Antiviral activity against Influenza A2 virus Japan 305 infected in Swiss mouse assessed as survival at 75 mg/kg/day, po bid administered for 9 days relative to control; format: functional, organism-based
[5] = Toxicity in Swiss mouse; format: organism-based; details: in vivo
Mus musculus [6] = assay: Toxicity in Swiss mouse infected with Murine hepatitis virus Friend-Braunsteiner assessed as survival at 18.8 mg/kg/day, ip bid administered for 8 days started at 2 hrs prior to infection; format: organism-based; design: route intraperitoneal; details: in vivo
Mus musculus [7] = assay: Toxicity in Swiss mouse infected with Influenza B virus Lee assessed as survival at 75 mg/kg/day, ip bid administered for 9 days started at 4 hrs prior to infection; format: organism-based; design: route intraperitoneal; details: in vivo
Murine hepatitis virus [8] = assay: Antiviral activity against Murine hepatitis virus Friend-Braunsteiner infected in Swiss mouse assessed as mean survival time at 75 mg/kg/day, ip bid administered for 8 days (reference value: 5.2 days); format: functional; details: route intraperitoneal; how it was run: as §2
Influenza B virus [9] = assay: Antiviral activity against Influenza B virus Lee infected in Swiss mouse assessed as mean survival time at 75 mg/kg/day, ip bid administered for 9 days (reference value: 11.2 days); format: functional; details: route intraperitoneal
How it was run: (§3)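 Swiss mice, 14-16 g, given virus intranasally at a dose lethal to 95%. Dosed intraperitoneally twice daily for 9 days, starting 4 h before infection; controls got saline. Survivors counted on day 21 postinfection; survival compared by χ² analysis. Mean survival time is from animals dying on or before day 21 and was compared by t test.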

Mus musculus [10] = assay: Toxicity in Swiss mouse infected with Influenza A2 virus Japan 305 assessed as survival at 75 mg/kg/day, po bid administered for 9 days started at 4 hrs prior to infection; format: organism-based; design: route oral; details: in vivo
Influenza A virus [11] = assay: Antiviral activity against Influenza A2 virus Japan 305 infected in Swiss mouse assessed as mean survival time at 75 mg/kg/day, po bid administered for 9 days (reference value: 9 days); format: functional
Murine hepatitis virus [12] = assay: Antiviral activity against Murine hepatitis virus Friend-Braunsteiner infected in Swiss mouse assessed as mean survival time at 18.8 mg/kg/day, ip bid administered for 8 days (reference value: 5.2 days); format: functional; details: route intraperitoneal; how it was run: as §2
Murine hepatitis virus [13] = assay: Antiviral activity against Murine hepatitis virus Friend-Braunsteiner infected in Swiss mouse assessed as mean survival time at 37.5 mg/kg/day, ip bid administered for 8 days (reference value: 5.2 days); format: functional; details: route intraperitoneal; how it was run: as §2
Murine hepatitis virus [14] = assay: Antiviral activity against Murine hepatitis virus Friend-Braunsteiner infected in Swiss mouse assessed as survival at 18.8 to 75 mg/kg/day, ip bid administered for 8 days relative to control; format: functional, organism-based
How it was run: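 Swiss mice of 16-18 g were inoculated ip with a 95% lethal dose of virus. Treatment was given ip twice daily for 8 days, starting 2 h before inoculation, at 75, 37.5 or 18.8 mg/kg/day; placebo controls received saline. Survivors were counted on day 21 postinfection and compared by χ² analysis. Mean survival time covered animals dying by day 21 and was compared by t test. Uninfected toxicity controls were included.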

Mus musculus [15] = assay: Toxicity in Swiss mouse infected with Murine hepatitis virus Friend-Braunsteiner assessed as survival at 37.5 mg/kg/day, ip bid administered for 8 days started at 2 hrs prior to infection; format: organism-based; design: route intraperitoneal; details: in vivo
Influenza B virus [16] = assay: Antiviral activity against Influenza B virus Lee infected in Swiss mouse assessed as survival at 75 mg/kg/day, ip bid administered for 9 days relative to control; format: functional, organism-based; how it was run: as §3
Mus musculus [17] = assay: Toxicity in Swiss mouse infected with Murine hepatitis virus Friend-Braunsteiner assessed as survival at 75 mg/kg/day, ip bid administered for 8 days started at 2 hrs prior to infection; format: organism-based; design: route intraperitoneal; details: in vivo

SMILES | Activity (Human alphaherpesvirus 1) | Activity (Human respirovirus 3) | Activity (KB [1]) | Activity (KB [2]) | Activity (Vaccinia virus) | Activity (Murine hepatitis virus [3]) [mg/kg/day] | Activity (Influenza A virus [4]) | MTD [5] [mg/kg/day] | Activity (Mus musculus [6]) | Activity (Mus musculus [7]) | MSD (Murine hepatitis virus [8]) [days] | MSD (Influenza B virus [9]) [days] | Activity (Mus musculus [10]) | MSD (Influenza A virus [11]) [days] | MSD (Murine hepatitis virus [12]) [days] | MSD (Murine hepatitis virus [13]) [days] | Activity (Murine hepatitis virus [14]) | Activity (Mus musculus [15]) | Activity (Influenza B virus [16]) | Activity (Mus musculus [17])
NC(=O)c1ncn([C@@H]2O[C@H](COP(=O)(O)OP(=O)(O)O)[C@@H](O)[C@H]2O)n1 | Active | Active | inactive | Active | Active |  |  |  |  |  |  |  |  |  |  |  |  |  |  | 
NC(=O)c1ncn([C@@H]2O[C@H](CO)[C@H]3OP(=O)(O)O[C@H]32)n1 | Active | Active | inactive | Active | Active |  |  |  |  |  |  |  |  |  |  |  |  |  |  | 
NC(=O)c1ncn([C@@H]2O[C@@H]3COP(=O)(O)O[C@H]3[C@H]2O)n1 | Active | Active | inactive | Active | Active |  |  |  |  |  |  |  |  |  |  |  |  |  |  | 
NC(=O)c1ncn([C@@H]2O[C@H](COP(=O)(O)OP(=O)(O)OP(=O)(O)O)[C@@H](O)[C@H]2O)n1 | Active | Active | inactive | Active | Active |  |  |  |  |  |  |  |  |  |  |  |  |  |  | 
NC(=O)c1ncn([C@@H]2O[C@H](CO)[C@@H](O)[C@H]2O)n1 | Active | Active | Active | Active | Active |  |  |  |  |  |  |  |  |  |  |  |  |  |  | 
NC(=O)c1ncn([C@@H]2O[C@H](COP(=O)([O-])[O-])[C@@H](O)[C@H]2O)n1.[Li+].[Li+] | Active | Active | inactive | Active | Active | 37.5 | Active | 150 | Non-toxic | Non-toxic | 6.1 | 13.3 | Non-toxic | 7.6 | 5.3 | 6 | Active | Non-toxic | Active | Non-toxic
